Data taken from paper PMC12282411 (Virologica Sinica, 2025).
Substitutions are numbered along the chain they refer to. Counter-ions that a name gives are not always drawn.

Legend:
[1] = system: DENV 2; experiment: DENV 2 challenge of AG129 mice; type: in vivo; details: for viral copy numbers in the spleen and liver: i.g., two days post infection, Fig. 2F
[2] = system: DENV 2; experiment: microbe, parasite or virus in culture; type: cell-based; details: for EC50: Dengue virus, BHK-21, 48 h, read-out: EC50 (BHK-21 μM); for SI (CC50/EC50): selective index, BHK-21 CC50 / BHK-21 EC50
[3] = system: DENV 2; experiment: Antiviral assay on Huh 7 cells; type: cell-based; details: Dengue virus, Huh-7, 48 h, read-out: EC50 (Huh 7 μM)
Summary of the method: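 Huh 7 cells were seeded at 4×10^4/well and grown overnight at 37 °C, 5% CO₂. Test compound was serially diluted threefold from 50 µM in DMEM with 2% FBS and added to cells for 1 h. DENV 2 was added at MOI 1 for 1 h, then the inoculum was removed, cells washed with PBS, and compound re-added. After two days, supernatant viral RNA was quantified by one-step SYBR RT-qPCR against an NS5A standard curve.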

[4] = Pharmacokinetics in rats; type: in vivo, Sprague-Dawley rats; details: SD rats, i.v. as a reference
Summary of the method: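 Male Sprague-Dawley rats (180–220 g), three per group, were fasted overnight. Test compound was dosed i.g. at 20 mg/kg as a suspension in 0.4% sodium carboxymethylcellulose, or i.p. dissolved by sonication in 10% DMSO/40% PEG 300/5% Tween 80/45% saline. Jugular plasma was sampled repeatedly up to 36 h. Samples were mixed with diclofenac sodium, precipitated with acetonitrile, and analysed by LC-MS/MS. Parameters were derived by non-compartmental analysis.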

[5] = biological target: T1, ZIKV NS2B-NS3pro (Zika virus, UniProt Q32ZE1); experiment: FRET assay on ZIKV NS2B-NS3pro; type: biochemical
T1 sequence (Q32ZE1 with tags, fused parts or gaps DEL1464-1489/Y1490G/V1491G/Y1492G/V1493G/K1494S/T1495G/K1497G/R1498G): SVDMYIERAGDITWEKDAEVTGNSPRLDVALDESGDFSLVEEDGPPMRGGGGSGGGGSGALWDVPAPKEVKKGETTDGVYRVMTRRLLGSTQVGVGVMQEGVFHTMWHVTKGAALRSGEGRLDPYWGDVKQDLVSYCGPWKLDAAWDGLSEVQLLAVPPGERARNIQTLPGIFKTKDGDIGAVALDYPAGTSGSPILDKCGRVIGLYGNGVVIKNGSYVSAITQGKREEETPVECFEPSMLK

[6] = Water solubility; type: physicochemical
[7] = system: DENV 2; experiment: Time-of-addition assay; type: cell-based; details: BHK-21 cells
Summary of the method: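 The assay used BHK-21 cells seeded overnight. In the treatment-mode arms, cells were infected at MOI 0.1 for 0–1 h, with compound applied as virus pretreatment for 1 h, cell pretreatment (–1–0 h), post-infection (1–46 h) or full-time (–1–46 h). In the addition-time arms, infection was at MOI 1 for 1 h, with compound added at 0–36 h. Readout at 48 h was supernatant RT-qPCR and IFA, with DMSO and ribavirin as controls.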

[8] = biological target: T2, DENV 2 NS2B-NS3pro (Dengue virus type 2, UniProt P29990); experiment: Enzyme kinetic analysis; type: biochemical
T2 sequence (P29990 with tags, fused parts or gaps T1441G/I1442G/L1443G/I1444G/R1445S/T1446G/DEL1448-1473/Q1474G/R1475G): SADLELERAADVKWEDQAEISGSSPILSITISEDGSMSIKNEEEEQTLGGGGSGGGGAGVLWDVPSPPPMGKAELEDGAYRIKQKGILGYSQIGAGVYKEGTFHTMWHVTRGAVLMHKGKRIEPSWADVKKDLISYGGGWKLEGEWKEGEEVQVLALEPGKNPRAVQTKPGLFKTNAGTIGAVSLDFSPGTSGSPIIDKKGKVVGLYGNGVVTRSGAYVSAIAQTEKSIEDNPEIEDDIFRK

[9] = biological target: T3, NS2B-NS3pro (Dengue virus type 2, UniProt P29990, M1488V); type: binding, DENV 2; details: SPR
T3 sequence (P29990 with tags, fused parts or gaps T1441G/I1442G/L1443G/I1444G/R1445S/T1446G/DEL1448-1473/Q1474G/R1475G/M1488V): T2 sequence (P29990 with tags, fused parts or gaps T1441G/I1442G/L1443G/I1444G/R1445S/T1446G/DEL1448-1473/Q1474G/R1475G) with M70V

SMILES | viral copy numbers in the spleen and liver [1] | EC50 [2] | EC50 [3] | SI (CC50/EC50) [2] | also measured
COC(=O)N[C@H](C(=O)N1CCC[C@H]1c1nc(-c2ccc3c(c2)O[C@@H](c2ccccc2)n2c-3cc3cc(-c4c[nH]c([C@@H]5CCCN5C(=O)[C@@H](NC(=O)OC)C(C)C)n4)ccc32)c[nH]1)C(C)C [MK-8742] | no effect | 45.9 nM | 161 nM | – | –
CC1=NN(c2ccc(C)c(C)c2)C(=O)/C1=N\Nc1cccc(-c2cccc(C(=O)O)c2)c1O [Eltrombopag] | significantly reduced | 316 nM | 1460 nM | – | viral copy numbers in the liver, spleen, and kidney ([1]; 10 or 20 mg/kg, i.g. or i.p., two days post challenge, Fig. 3C): reduced the viral copy numbers in the liver, spleen, and kidney in a dose-dependent manner; decrease of viral loads in spleen ([1]; DENV 2 at 10^7 TCID50): more than 1 log; expression of TNF-α and IL-6 in the blood ([1]; RT-qPCR, Fig. 3D): inhibited the expression of TNF-α and IL-6; inhibitory effect on viral copies by delivery route ([1]; i.p. compared with i.g., Fig. 3C): stronger inhibitory effect when delivered via i.p.; pharmacokinetics i.p. compared with i.g. [4]: better absorption, distribution, and clearance; IC50 [5]: 29800 nM; water solubility [6]: poorly water-soluble; inhibition on addition at 36 h or later ([7]; MOI = 1, RT-qPCR at 48 h): reduced inhibition; time of addition following DENV 2 infection with effective inhibition ([7]; MOI = 1, RT-qPCR at 48 h): ≤ 24 h; inhibition when added at the post-infection stage versus full-time treatment ([7]; RT-qPCR at 48 h): comparable inhibition; effect on the viruses and cells themselves (pretreatment modes) ([7]; pretreatment of virus or of cell): negligible effect; reversibility of binding to DENV2 NS2B-NS3pro ([8]; varying NS2B-NS3pro, fixed substrate 20 μM, eltrombopag 0, 10 and 20 μM): reversibly binds; mode of inhibition with respect to substrate ([8]; varying substrate, NS2B-NS3pro 300 nM, Vmax changes, Km unchanged): substrate-non-competitive manner
NC(=O)c1ncn([C@@H]2O[C@H](CO)[C@@H](O)[C@H]2O)n1 [Ribavirin] | – | – | – | – | time of addition following DENV 2 infection with effective inhibition ([7]; MOI = 1, RT-qPCR at 48 h): ≤ 12 h
C#CCC(Cc1cnc2nc(N)nc(N)c2n1)c1ccc(C(=O)N[C@@H](CCC(=O)O)C(=O)O)cc1 (stereo partly drawn) [Pralatrexate] | – | < 7.6 nM | < 70 nM | >13684.21 | SI (CC50/EC50) ([2]; listed as pralatrexate): greater than 100; binding affinity on NS2B-NS3pro [9]: almost no binding affinity
CCOC(=O)c1ccc(C#Cc2ccc3c(c2)C(C)(C)CCS3)nc1 [AGN190168] | – | 10900 nM | 107 nM | 24.15 | –
COC(=O)N[C@H](C(=O)N1CC2(CC2)C[C@H]1c1nc(-c2ccc3c(c2)C(F)(F)c2cc(-c4ccc5[nH]c([C@@H]6[C@H]7CC[C@H](C7)N6C(=O)[C@@H](NC(=O)OC)C(C)C)nc5c4)ccc2-3)c[nH]1)C(C)C [GS-5885] | no effect | 3320 nM | 529 nM | – | –
NC(=NCc1ccccc1)NC(=O)c1nc(Cl)c(N)nc1N [Benzamil hydrochloride] | – | 368 nM | 2620 nM | 120.85 | SI (CC50/EC50) ([2]; listed as benzamil hydrochloride): greater than 100; binding affinity on NS2B-NS3pro [9]: almost no binding affinity
Cc1cc(-c2ccc(/N=N/c3ccc4c(S(=O)(=O)O)cc(S(=O)(=O)O)c(N)c4c3O)c(C)c2)ccc1/N=N/c1ccc2c(S(=O)(=O)O)cc(S(=O)(=O)O)c(N)c2c1O [Evans Blue] | – | 4850 nM | 337 nM | 49.98 | –
